Experimental data from ChEMBL document CHEMBL4393678, “Novel Tetrahydroquinazolinamines as Selective Histamine 3 Receptor Antagonists for the Treatment of Obesity” (J Med Chem, 2019).
Activity calls are given as the source filed them. No cut-off for these calls is given here.

Legend:
Histamine H2 receptor = Histamine H2 receptor (Homo sapiens, UniProt P25021); test: Agonist activity at recombinant human Gs-coupled H2 receptor expressed in HEK293T cells assessed as inhibition of forskolin-stimulated cAMP accumulation preincubated for 10 to 15 followed by forskolin-stimulation by Glo-sensor assay; format: functional, cell-based
Sequence of Histamine H2 receptor (P25021 whole entry): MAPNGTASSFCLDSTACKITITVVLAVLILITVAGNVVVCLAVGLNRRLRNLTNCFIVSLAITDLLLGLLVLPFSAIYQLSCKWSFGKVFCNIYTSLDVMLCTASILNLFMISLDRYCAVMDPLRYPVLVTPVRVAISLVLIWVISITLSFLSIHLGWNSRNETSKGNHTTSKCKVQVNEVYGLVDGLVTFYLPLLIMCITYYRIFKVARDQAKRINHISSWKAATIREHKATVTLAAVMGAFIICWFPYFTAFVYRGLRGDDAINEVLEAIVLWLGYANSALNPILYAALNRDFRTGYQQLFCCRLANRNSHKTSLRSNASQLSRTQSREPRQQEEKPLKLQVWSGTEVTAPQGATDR

Histamine H3 receptor = Histamine H3 receptor (Homo sapiens, UniProt Q9Y5N1); test: Antagonist activity at recombinant human Gi-coupled H3 receptor expressed in HEK293T cells assessed as reduction in histamine-induced inhibition of forskolin-stimulated cAMP accumulation preincubated for 10 to 15 followed by histamine addition for 10 mins and subsequent forskolin-stimulation by Glo-sensor assay; format: functional, cell-based
Sequence of Histamine H3 receptor (Q9Y5N1 whole entry): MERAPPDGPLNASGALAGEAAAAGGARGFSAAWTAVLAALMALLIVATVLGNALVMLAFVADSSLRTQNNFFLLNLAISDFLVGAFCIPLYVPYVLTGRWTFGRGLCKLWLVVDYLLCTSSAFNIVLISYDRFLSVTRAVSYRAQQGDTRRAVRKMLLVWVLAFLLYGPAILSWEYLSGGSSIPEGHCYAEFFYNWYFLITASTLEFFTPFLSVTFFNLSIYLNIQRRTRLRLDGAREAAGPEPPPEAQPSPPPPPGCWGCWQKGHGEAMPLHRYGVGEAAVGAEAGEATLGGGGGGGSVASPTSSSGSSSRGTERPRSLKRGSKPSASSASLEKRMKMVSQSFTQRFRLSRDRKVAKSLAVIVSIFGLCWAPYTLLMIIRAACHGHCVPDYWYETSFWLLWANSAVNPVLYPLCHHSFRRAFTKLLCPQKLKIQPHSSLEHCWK

[1] = molecular target: D(2) dopamine receptor (Homo sapiens) (UniProt P14416); test: Agonist activity at Gi-coupled D2 receptor (unknown origin) expressed in HEK293T cells assessed as inhibition of forskolin-stimulated cAMP accumulation preincubated for 10 to 15 followed by forskolin-stimulation by Glo-sensor assay; format: functional, cell-based
Sequence of D(2) dopamine receptor (Homo sapiens) (P14416 whole entry): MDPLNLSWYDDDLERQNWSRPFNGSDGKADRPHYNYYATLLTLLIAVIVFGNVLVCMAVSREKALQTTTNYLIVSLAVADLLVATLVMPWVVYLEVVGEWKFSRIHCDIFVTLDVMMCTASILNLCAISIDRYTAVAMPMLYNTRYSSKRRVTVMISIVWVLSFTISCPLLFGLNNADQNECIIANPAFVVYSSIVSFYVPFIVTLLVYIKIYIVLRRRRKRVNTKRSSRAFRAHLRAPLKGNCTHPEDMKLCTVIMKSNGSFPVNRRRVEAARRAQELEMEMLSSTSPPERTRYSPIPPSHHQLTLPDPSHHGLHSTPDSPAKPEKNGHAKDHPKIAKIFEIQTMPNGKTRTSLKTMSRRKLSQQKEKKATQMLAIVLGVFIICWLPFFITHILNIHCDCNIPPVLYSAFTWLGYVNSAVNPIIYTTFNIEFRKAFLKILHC

[2] = molecular target: D(1A) dopamine receptor (Homo sapiens) (UniProt P21728); test: Agonist activity at Gs-coupled D1 receptor (unknown origin) expressed in HEK293T cells assessed as inhibition of forskolin-stimulated cAMP accumulation preincubated for 10 to 15 followed by forskolin-stimulation by Glo-sensor assay; format: functional, cell-based
Sequence of D(1A) dopamine receptor (Homo sapiens) (P21728 whole entry): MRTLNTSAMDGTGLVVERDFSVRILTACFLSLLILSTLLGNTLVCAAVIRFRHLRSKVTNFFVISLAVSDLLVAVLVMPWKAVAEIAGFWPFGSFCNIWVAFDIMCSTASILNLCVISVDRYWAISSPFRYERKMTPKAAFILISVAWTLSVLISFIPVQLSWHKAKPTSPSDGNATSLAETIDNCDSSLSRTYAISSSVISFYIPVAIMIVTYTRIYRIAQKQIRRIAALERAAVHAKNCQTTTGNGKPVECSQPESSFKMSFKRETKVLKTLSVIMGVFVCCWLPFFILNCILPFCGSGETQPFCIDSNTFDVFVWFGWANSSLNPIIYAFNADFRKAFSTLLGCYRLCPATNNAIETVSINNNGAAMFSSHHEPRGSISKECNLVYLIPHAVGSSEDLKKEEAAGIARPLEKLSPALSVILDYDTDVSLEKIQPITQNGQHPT

[3] = Tmax in C57BL/6J mouse serum at 20 mg/kg, po by LC-MS/MS analysis; format: ADME, organism-based
Method in brief: (§1)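 Male C57BL/6J mice (6-8 weeks, 20 ± 5 g) fasted overnight (12-16 h) got a single 20 mg/kg oral dose as 2.5 mg/mL suspension in 1% w/v gum acacia; n=5 per time point. Serum and brain (PBS homogenate 1:6 w/v) sampled up to 24 h. Parent and demethylated metabolite quantified by LC-MS/MS after liquid-liquid extraction (C18, MRM, phenacetin internal standard; linear 0.25-200 ng/mL). Two-compartment open model fit.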

[4] = AUClast in C57BL/6J mouse serum at 20 mg/kg, po by LC-MS/MS analysis; format: ADME, organism-based; design: dose 20 mg/kg, route oral, time 0 - last
Method in brief: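 Male C57BL/6J mice, 6-8 weeks, 20 ± 5 g, fasted overnight (12-16 h), n = 5 per time point. Single 20 mg/kg oral dose given by feeding needle as a 2.5 mg/mL suspension in 1% w/v gum acacia and water. Serum and brain (homogenized 1:6 w/v in PBS) sampled up to 24 h. Liquid-liquid extraction, then LC-MS/MS in positive MRM mode with phenacetin as internal standard. Linear range 0.25-200 ng/mL. Non-compartmental and compartmental analysis.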

[5] = Apparent volume of distribution in C57BL/6J mouse serum at 20 mg/kg, po by LC-MS/MS analysis; format: ADME, organism-based; method in brief: as §1
[6] = Ratio of AUClast in C57BL/6J mouse brain assessed as 4-(2-Amino-8-methyl-5,6,7,8-tetrahydroquinazolin-4-yl)phenol level to AUClast in C57BL/6J mouse brain; format: ADME, tissue-based; settings: in vivo
Method in brief: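 Male C57BL/6J mice (6–8 weeks) were fasted 12–16 h, then given a single oral dose of 20 mg/kg as a 2.5 mg/mL suspension in 1% gum acacia/water (n=5 per time point). Serum and brain (homogenised 1:6 in PBS) were sampled up to 24 h. Parent and demethylated metabolite were measured by LC-MS/MS (range 0.25–200 ng/mL). AUC ran to the last observation.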

[7] = Fraction unbound in C57BL/6J mouse brain by equilibrium dialysis method; format: ADME, tissue-based
Method in brief: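 Plasma protein binding and unbound fraction in mouse brain tissue homogenate measured by equilibrium dialysis.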

Mus musculus [8] = test: Anorexic effect in 12 hrs fasted db/db-induced obese C57BL/6J mouse model assessed as reduction in cumulative food intake at 20 mg/kg, po pretreated for 30 mins followed by food addition measured after 4 hrs in presence of H3R agonist-imitet; format: functional, organism-based
Method in brief: (§2)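 Mice starved 12 h (8:00 am to 8:00 pm) with water available, then housed singly. Compound given orally in 5% gum acacia in normal saline; vehicle group received the same. Cumulative food intake measured over 4 h of the night phase (9:00 pm to 1:00 am), starting 30 min after dosing. Antagonism arms: imitet 5 mg/kg i.p. 30 min before compound, or α-methyl-DL-histidine 20 mg/kg i.p. 2 h before.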

Mus musculus [9] = test: Anorexic effect in 12 hrs fasted db/db-induced obese C57BL/6J mouse model assessed as reduction in cumulative food intake at 20 mg/kg, po pretreated for 30 mins followed by food addition measured after 4 hrs in presence of histidine decarboxylase inhibitor alpha-MDLH; format: functional, organism-based; method in brief: as §2
Mus musculus [10] = test: Anti-obesity activity in high fat diet-induced obese C57BL/6J mouse model assessed as change in body weight at 10 mg/kg, po measured after 6 weeks (reference value: 3.86 +/- 0.99 g); format: functional
Method in brief: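 Male C57BL/6J mice (6–8 weeks, 22–25 g) on high-fat diet, with a normal-chow group included. Daily chronic oral dosing against vehicle for six weeks. Percent body weight change followed over the treatment days, and net body weight change taken at six weeks. n=5-6 per group. Two-way ANOVA, or one-way ANOVA with Newman-Keuls test.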

[11] = Toxicity in lean C57BL/6J mouse assessed as change in body weight at 20 mg/kg, po measured after 6 weeks; format: organism-based; settings: in vivo, 1008 h
Mus musculus [12] = test: Anti-obesity activity in high fat diet-induced obese C57BL/6J mouse model assessed as reduction in body fat mass at 10 mg/kg, po measured after 6 weeks relative to control by NMR-based magnetic resonance imaging analysis; format: functional
Method in brief: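 Male C57BL/6J mice on high-fat diet dosed orally for six weeks against a vehicle-treated high-fat diet group and a chow group. Body composition (fat mass, lean mass, % body fat) measured by EchoMRI live scanning. n=5-6. One-way ANOVA with Newman-Keuls test.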

Mus musculus [13] = test: Anti-obesity activity in 16 hrs fasted db/db-induced obese C57BL/6J mouse model assessed as change in blood TG level at 20 mg/kg, po measured after 6 weeks; format: functional, organism-based
Mus musculus [14] = test: Anti-obesity activity in 16 hrs fasted db/db-induced obese […] mouse model assessed as reduction in body weight at 20 mg/kg, po measured after 4 weeks; format: functional, organism-based

With `COc1ccc(-c2nc(N)nc3c2CCCC3C)cc1` (racemic) the EC50 (Histamine H2 receptor) was “Not Active”, the INH (Histamine H2 receptor) was greater than 10 µM and the IC50 (Histamine H3 receptor) was 40 nM. For the same compound, the inhibition [1] was “inactive”, the inhibition [2] was “inactive” and the Tmax [3] was 15 min. The AUC(0-t) [4] was 1920 ng·h/mL, the Vd/F [5] was 28.5 L/kg and the “Ratio AUC” value [6] was 32.4%. For the same compound, the fraction unbound [7] was 0.284, the Activity (Mus musculus [8]) was “inactive” and the Activity (Mus musculus [9]) was “inactive”. The Activity (Mus musculus [10]) was 2.6 g, the Activity [11] was “Non-Toxic” and the Activity (Mus musculus [12]) was “Active”. The Activity (Mus musculus [13]) was “inactive” and the Activity (Mus musculus [14]) was “Active”.
